Sampled rows, rich in hits. Any-hit rate of the full collection: about 4.9%.
HSF1 activator = increases HSF-1 driven luciferase reporter signal. activation, % at 9 µM. actives 1.7% (n = 300,000). NIH3T3-HGL HSF-1 luciferase reporter, MG132, 8 h; 100% = twice DMSO control signal. AID 504408;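 active = mean replicate activation of at least 50% with a set share of replicates each reaching 50%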;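 note: 0% = median of the neutral control wells and 100% = twice that signal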
CHT block = inhibitors of human choline transporter CHT | Q9GZV3 | CHT-expressing cells, membrane potential dye, choline response; hits give low values | B-score at 10 µM | actives 0.86% (n = 310,000);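 active = B-score over 3 SD under the library average, and starting fluorescence ratio not unusually high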;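 note: choline stimulus applied at its EC90 after an EC20 pre-addition; B-score computed on integrated fluorescence ratio after choline addition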
Hep lipid drop = modulators of hepatic lipid droplet formation; AML12 mouse hepatocytes, oleate lipid droplets, BODIPY imaging; inhibition, % at 6.5 µM; actives 0.4% (n = 240,000);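 active = lipid droplet intensity inhibited by at least 50%, with more than 500 cells counted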
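material = mouse AML12 hepatocyte cell line, fixed after treatment | also added = 100 µM oleic acid challenge | doses = compound at 6.5 µM only | schedule = overnight exposure | technique = Image-based BODIPY and DAPI two-channel analysis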
PHOSPHO1 inh = blocks human PHOSPHO1 phosphatase activity; Q8TCT1; recombinant PHOSPHO1, absorbance phosphatase assay; inhibition, % at 13.3 µM; actives 1.1% (n = 290,000); AID 1565; in the data active = inhibition above about 60%
Target sequence (Q8TCT1 whole entry, looked up): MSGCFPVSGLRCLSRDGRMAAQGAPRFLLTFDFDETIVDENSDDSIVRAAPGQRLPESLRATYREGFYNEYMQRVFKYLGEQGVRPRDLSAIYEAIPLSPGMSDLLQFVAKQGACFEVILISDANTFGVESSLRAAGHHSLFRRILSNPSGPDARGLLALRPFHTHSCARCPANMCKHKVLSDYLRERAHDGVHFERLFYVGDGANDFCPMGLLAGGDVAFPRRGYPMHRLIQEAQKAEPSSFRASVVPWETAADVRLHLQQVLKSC
CHT PAM = human CHT allosteric activation. Q9GZV3. B-score at 10 µM. actives 0.49% (n = 310,000). CHT-expressing cells, membrane potential dye, choline EC20; hits give high values; LV-AA mutant CHT in HEK293 cells;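 active = initial fluorescence not abnormally high and integrated response B-score, plate-corrected, over 3 SD above library mean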
HSF1 inh = HSF1 inhibition. AID 2098. actives 0.77% (n = 300,000). NIH3T3-HGL HSE-luciferase, MG132-induced, luminescence 8 h; hits give low values. activity change, negative = inhibition, % at 7.5 µM (by protocol);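 active = more than half of replicate wells show activity change below -50%, luminescence cut by over half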;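 note: luciferase reports HSF-1 transcriptional activity via heat shock element; 0% = median of DMSO wells and -100% = zero luminescence signal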
* marks the source's active call; other numbers are inactive results; ! = not confirmed by another sample.

What do the screens show for `Cc1ccc(C2NC(=O)c3c(sc(C)c3C)N2)c(O)c1` (stereo not given)?
CHT block: inactive; PHOSPHO1 inh: 104*; CHT PAM: inactive

Results for CSC1=N/C(=C\c2cccc(F)c2)C(=O)S1 ?
HSF1 activator: 0; CHT block: inactive; PHOSPHO1 inh: 67*; CHT PAM: inactive; HSF1 inh: 9

Results for CC1(NC(=S)Nc2ccc3ccccc3c2)CCS(=O)(=O)C1 (stereo not given) ?
HSF1 activator: 5; CHT block: inactive; Hep lipid drop: 1; PHOSPHO1 inh: 2; CHT PAM: inactive; HSF1 inh: -3

What do the screens show for `c1coc(-c2nnc3sc(C4CCCCC4)nn23)c1`?
HSF1 activator: -3; CHT block: inactive; PHOSPHO1 inh: 72*; CHT PAM: inactive; HSF1 inh: 0

What do the screens show for `CCOc1ccc(N(C(=O)c2cc3ccccc3oc2=O)C2C=CS(=O)(=O)C2)cc1` (stereo not given)?
HSF1 activator: -9; CHT block: inactive; Hep lipid drop: 2; PHOSPHO1 inh: 32; CHT PAM: inactive; HSF1 inh: -9

Results for O=C1C=C(Nc2ccccc2O)c2ccccc2C1=O ?
HSF1 activator: 84*; CHT block: inactive; PHOSPHO1 inh: 29; CHT PAM: inactive; HSF1 inh: 58

How did Cc1ccc(C(=O)NNC(=O)C2CCN(c3nc(C)cc(C)n3)CC2)cc1 do in these assays?
HSF1 activator: -12; CHT block: inactive; PHOSPHO1 inh: 50; CHT PAM: inactive; HSF1 inh: -6

Results for COc1c(CC=C(C)C)cc(C2CC(=O)c3c(O)cc(O)cc3O2)cc1CC=C(C)C (stereo not given) ?
HSF1 activator: -91; CHT block: inactive; Hep lipid drop: 16; PHOSPHO1 inh: 27; CHT PAM: inactive; HSF1 inh: -91*

What do the screens show for `Cc1cc(SCc2ccc(C(F)(F)F)cc2)nc(=O)[nH]1`?
HSF1 activator: 11; CHT block: inactive; Hep lipid drop: 8; PHOSPHO1 inh: -27; CHT PAM: inactive; HSF1 inh: 2

Results for CC(Sc1nc(-c2ccccc2)nc2c1COC(C)(C)C2)C(=O)N1CCOCC1 (stereo not given) ?
HSF1 activator: 2; CHT block: inactive; Hep lipid drop: 18; PHOSPHO1 inh: -3; CHT PAM: inactive; HSF1 inh: 0

How did CCc1ccc2c(CC(=O)Nc3nnc(C4CC4)s3)coc2c1 do in these assays?
HSF1 activator: 11; CHT block: inactive; PHOSPHO1 inh: 19; CHT PAM: inactive; HSF1 inh: 16

How did CCOc1ccc(Nc2ncnc3c2nnn3Cc2ccccc2)cc1 do in these assays?
HSF1 activator: -1; CHT block: inactive; Hep lipid drop: -8; PHOSPHO1 inh: 60*; CHT PAM: inactive; HSF1 inh: 3

What do the screens show for `O=C(Nc1ccc(NC(=O)c2ccco2)nc1)c1ccco1`?
HSF1 activator: 3; CHT block: inactive; Hep lipid drop: 11; PHOSPHO1 inh: 11; CHT PAM: inactive; HSF1 inh: 15

How did COCCCNc1nc2nonc2nc1N1CCN(Cc2cccc(C)c2)CC1 do in these assays?
HSF1 activator: 63*; CHT block: inactive; Hep lipid drop: -9; PHOSPHO1 inh: 7; CHT PAM: inactive; HSF1 inh: 21

Results for COCCNC(=O)C(c1ccc(C)cc1)N(C(=O)CCC(=O)Nc1ccccn1)c1ccccc1C (stereo not given) ?
HSF1 activator: 78*; CHT block: inactive; Hep lipid drop: 5; PHOSPHO1 inh: 12; CHT PAM: inactive; HSF1 inh: 27

What do the screens show for `CC(C)S(=O)(=O)C1=NSC2=NC(=O)/C(=C\c3ccc(OC(=O)c4ccco4)cc3)C(=N)N21`?
HSF1 activator: 23; CHT block: -8.2*; Hep lipid drop: -16; PHOSPHO1 inh: 54; CHT PAM: inactive; HSF1 inh: 4

What do the screens show for `COc1ccc(Cl)cc1C(=O)NCC(=O)OCc1ccccc1`?
HSF1 activator: -65; CHT block: inactive; CHT PAM: inactive; HSF1 inh: -52*

What do the screens show for `CC(C)CN(CC(C)C)c1nc(N)c(C#N)c(CC#N)c1C#N`?
HSF1 activator: 132*; CHT block: inactive; Hep lipid drop: -29; PHOSPHO1 inh: -8; CHT PAM: inactive; HSF1 inh: 112

What do the screens show for `CC(=O)Nc1ccc(NC(=O)C2CCCN(c3nnc(-n4cccc4)s3)C2)cc1` (stereo not given)?
HSF1 activator: 7; CHT block: inactive; PHOSPHO1 inh: 9; CHT PAM: inactive; HSF1 inh: 4

How did C=CCOc1cccc(C(=O)/C=C2/C(=O)Nc3ccccc32)c1 do in these assays?
HSF1 activator: 236*; CHT block: inactive; Hep lipid drop: 2; PHOSPHO1 inh: 7; CHT PAM: inactive; HSF1 inh: 158

Results for COc1ccc(C(C(=O)NC2CCCCC2)N(C(=O)c2csnn2)C2CC2)cc1 (stereo not given) ?
HSF1 activator: -16; CHT block: inactive; Hep lipid drop: -2; PHOSPHO1 inh: 35; CHT PAM: inactive; HSF1 inh: -2

How did COCCCN1C(=O)C(=O)/C(=C(/O)c2ccc(S(=O)(=O)N3CCCCC3)cc2)C1c1ccc(OC)cc1 (stereo not given) do in these assays?
HSF1 activator: 1; CHT block: inactive; Hep lipid drop: -10; PHOSPHO1 inh: -4; CHT PAM: inactive; HSF1 inh: -3

Results for O=C(C1CC1)N1CCc2cc(S(=O)(=O)NC3CCN(Cc4ccccc4)CC3)ccc21 ?
HSF1 activator: 2; CHT block: inactive; PHOSPHO1 inh: 18; CHT PAM: inactive; HSF1 inh: -2

How did CC(=O)/C=C1\N(C)c2ccc(C)cc2C1(C)C do in these assays?
HSF1 activator: -1; CHT block: inactive; Hep lipid drop: -14; PHOSPHO1 inh: -5; CHT PAM: inactive; HSF1 inh: -3

Results for Oc1ccc(/C=N/Nc2nccnc2Cl)c(O)c1 ?
HSF1 activator: -7; CHT block: inactive; Hep lipid drop: -9; PHOSPHO1 inh: 1; CHT PAM: inactive; HSF1 inh: 2

Results for Cc1ccc(OCc2nnc(SC(C)C(=O)O)n2-c2ccccc2)cc1 (stereo not given) ?
HSF1 activator: -68; CHT block: inactive; Hep lipid drop: 11; PHOSPHO1 inh: -6; CHT PAM: inactive; HSF1 inh: -63*

How did Cc1nn(-c2ccccc2)c(C)c1NC(=O)COC(=O)c1ccc(S(=O)(=O)C(F)F)cc1 do in these assays?
HSF1 activator: 0; CHT block: inactive; CHT PAM: inactive; HSF1 inh: -3

Results for Cc1ccc(OCCCCNC2CCCC(C)C2C)c(C)c1 (stereo not given) ?
HSF1 activator: -1; CHT block: inactive; Hep lipid drop: -4; PHOSPHO1 inh: 20; CHT PAM: inactive; HSF1 inh: 2

What do the screens show for `O=C(Nc1ccc([N+](=O)[O-])cc1)C(=O)Nc1cccc(C(=O)O)c1`?
HSF1 activator: -77; CHT block: inactive; Hep lipid drop: 1; PHOSPHO1 inh: 42; CHT PAM: inactive; HSF1 inh: -71*

Source: PubChem (several laboratories)
